This is a sample that favours compounds with a hit; in the whole collection about 3.1% have one here.
EWS-Fli inh = EWS/Fli transcriptional activity inhibition; AID 651661; A673 NR0B1-luciferase reporter, viability-normalised; 350,000 compounds, 0.67% hits; inhibition, % at 12.6 µM;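 active = mean inhibition of at least 50% after viability correction, with every replicate also passing that limit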;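 note: firefly luciferase signal divided by Alamar Blue viability fluorescence both relative to DMSO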
PGC1a acetyl inh = PGC1a acetylation modulation, inhibitor mode; U2OS PGC1a acetylation, AlphaScreen anti-acetyl-lysine; with virally co-expressed GCN5 acetyltransferase; inhibition, % at 15.6 µM; 350,000 compounds, 0.17% hits;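 active = every replicate shows inhibition of at least 40%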;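 note: 0% = neutral control wells and 100% = positive control wells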
FN deposition inh = fibronectin deposition inhibition. AH1F fibroblasts, Alexa488-fibronectin deposition fluorescence, overnight. inhibition, % at 12.6 µM. 350,000 compounds, 0.086% hits. AID 743247;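 active = mean inhibition across replicates of 30% or more, regardless of how many single replicates reach that level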;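 note: positive control wells lacked labelled fibronectin entirely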
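Material – AH1F fibroblast monolayer, labelled fibronectin deposition · Reagent – labelled fibronectin 24 nM · Timing – 1 h adhesion, overnight exposure · Measured by – fluorescence at 485 nm excitation, 525 nm emission · Read-out – inhibition of fibronectin deposition signal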
Env fusion inh = blocks HIV Env-driven cell-cell fusion; HeLa-JRFL Env/CEM21 cell fusion, luciferase; inhibition, % at 12.3 µM; 360,000 compounds, 1.1% hits;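 active = mean replicate inhibition score of at least 50 and every replicate individually at or above 50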;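 note: 0% = plate neutral controls and 100% = maraviroc near 300 nM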
PAX8 reporter = inhibitors of PAX8 transcriptional activity in RMG-I cells. RMG-I TPO-luciferase reporter, SteadyGlo, 24 h. inhibition, % at 12.6 µM. 360,000 compounds, 1.2% hits. AID 652154;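 active = mean replicate inhibition at least 60% with every replicate also reaching 60%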;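 note: luciferase light reporting Pax8 driven TPO promoter activity; plate controls were median of neutral control wells for no effect and mitoxantrone controls for full effect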
FGF22 binding = binders of recombinant human FGF22 by thermal shift; Q9HCT0; 340,000 compounds, 1.5% hits; SYPRO orange fluorescence; percent of sucrose octasulfate shift, DMSO zero; AID 651658; activity (Tm shift, normalised), % at 9.99 µM;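 active = mean Tm shift, scaled 0 neutral to 100 positive control, at about 1.3% or above, every replicate too, limit read from the data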
Target sequence (Q9HCT0 whole entry, looked up): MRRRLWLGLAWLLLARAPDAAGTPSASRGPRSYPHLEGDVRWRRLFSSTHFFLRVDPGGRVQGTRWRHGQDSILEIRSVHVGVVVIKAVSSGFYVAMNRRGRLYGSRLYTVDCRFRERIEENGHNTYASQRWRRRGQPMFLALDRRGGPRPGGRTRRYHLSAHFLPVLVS
* hit, by the source's call; ? = inconclusive; / = no result shown; [ ] = dose if it differs, or a comment.

SMILES	EWS-Fli inh	PGC1a acetyl inh	FN deposition inh	Env fusion inh	PAX8 reporter	FGF22 binding
COc1ccc(C2CC(c3ccc(Br)cc3)=NN2C(=S)Nc2ccccc2)cc1 (centres undefined)	-58	-10	-3	2	123*	0
O=C(O)c1cccc(COc2ccc3c(c2)CCC3)c1	88*	18	0	85*	108*	0
N/C(=N\OC(=O)c1cc(-c2ccccc2)nc2ccccc12)c1ccccn1	17	/	-3	-2	-9	43*
O=C(Cc1ccc(F)cc1)Nc1cccc(S(=O)(=O)N2CCCC2)c1	14	/	-7	63*	-5	0
COC(=O)C[C@@H]1C[C@@H]2c3cc(NC(=O)C4CCC4)ccc3O[C@@H]2[C@H](CO)O1	3	-8	5	3[16.7 µM]	-7	0
O=C(CCCCC(=O)OC1CCCCC1)OC1CCCCC1	-14	-9	1	8	-4	43*
C[C@@H]1CN([C@@H](C)CO)C(=O)c2cc(NC(=O)Nc3ccc(C(F)(F)F)cc3)ccc2O[C@@H](C)CCCCO[C@@H]1CN(C)Cc1ccc(C(F)(F)F)cc1	-7	-6	-2	0[16.7 µM]	-21	0
O=C(NC(=S)Nc1ccccc1N1CCN(C(=O)c2ccccc2)CC1)c1ccccc1F	/	/	/	58*	2	0
COc1ccc(C2C3=C(COC3=O)Oc3cc4c(cc32)OCO4)cc1OC (centres undefined)	17	/	9	-2	-28	0
Cc1noc(C)c1S(=O)(=O)Nc1ccc2c(c1)C(=O)N([C@H](C)CO)C[C@@H](C)[C@H](CN(C)C(=O)Nc1ccc3c(c1)OCO3)O2	0	-5	/	/	/	0
COc1ccccc1NC(=O)C1=C(C)NC(=O)NC1c1ccccc1[N+](=O)[O-] (centres undefined)	-9	/	-5	-11	16	43*
Cc1[nH]n(-c2nc(-c3ccc(Cl)cc3)cs2)c(=O)c1N=Nc1ccc(O)cc1	41	7	-6	6	-4	43*
COc1cccc(S(=O)(=O)N2CC[C@H]3[C@@H](CO)N(C)c4ccc(C#Cc5ccc(F)cc5)cc4[C@H]32)c1	5	-8	17	/	85*	0
O=c1c2cccnc2n(-c2ccccc2)n1Cc1ccc(Cl)cc1	-1	101*	0	30	-2	1
COc1ccc(-c2cccc(-c3cc(=O)oc4cc(OC)cc(OC)c34)c2)cc1	53*	-21	/	-29	58	0
C[C@@H]1CN([C@H](C)CO)C(=O)c2cc(C#CC3(O)CCCC3)cnc2O[C@@H]1CN(C)C(=O)C1CCC1	-7	2	/	-17[16.7 µM]	-34	0
Cc1cc2c(cc1S(=O)(=O)N1CCN(c3ccccc3)CC1)OCCN2C	13	-15	0	1	6	0
O=C(C[C@H]1CC[C@H](NC(=O)c2ccc3c(c2)OCO3)[C@H](CO)O1)NCc1ccc(Cl)cc1	-10	-3	/	13[16.7 µM]	7	0
CO[C@H]1CN(C)C(=O)c2ccc(NC(=O)C3CC3)cc2OC[C@@H](C)N(C(=O)C2CCOCC2)C[C@H]1C	-5	/	4	/	-9	0
O=S(=O)(c1ccccc1)c1cnn(-c2ccccc2)c1-c1ccc(F)cc1	/	-21	/	?	/	/
Cc1ccc(Cn2cc(/C=N/NC(=O)Cc3nnc(NC(=O)c4ccc(C)cc4)s3)c3ccccc32)cc1	14	/	-6	-17	15	43*
CCOc1ccc(S(=O)(=O)N2CCN=C2c2ccccc2)cc1	55*	-8	-5	/	/	0
CCc1ccc(-c2cc(C(=O)N/N=C/c3ccco3)[nH]n2)cc1	-4	/	5	4	-100	43*
OC[C@@H]1[C@@H](c2ccccc2)C2(CN(CCC(F)(F)F)C2)N1Cc1cccnc1	-6	-7	/	/	3	0
C[C@@H]1CN([C@@H](C)CO)C(=O)Cc2cc(NC(=O)Nc3cccc4ccccc34)ccc2O[C@H]1CN(C)C(=O)Nc1ccc(F)cc1	7	2	/	15[16.7 µM]	11	0
N=C1/C(=C\c2ccc(OC(=O)c3ccco3)cc2)C(=O)N=C2SC=NN12	5	/	2	-367	-8	44*
CCCNC(=O)C[C@@H]1CC[C@@H]2[C@@H](COc3ccc(NC(=O)NCCC)cc3C(=O)N2C)O1	/	-4	-4	/	11	/
O=C(c1c[nH]c2ccccc12)C(O)C(c1ccccc1)N1CCOCC1 (centres undefined)	/	-6	/	/	/	/

High-throughput results: PubChem, Broad Institute
